Reference: ChEMBL document CHEMBL2062436, “Design, synthesis, and antiviral evaluation of purine-β-lactam and purine-aminopropanol hybrids” (J Med Chem, 2012)
pEC50: −log10 of the molar value. Activity calls are given as the source filed them. The rule behind the calls is not given here.

Tests used:
dengue virus type 2 = assay: Antiviral activity against Dengue virus 2 assessed as inhibition of virus-induced cytopathic effect by cell-based assay; format: functional, organism-based
[1] = system: unidentified influenza virus; assay: Antiviral activity against unidentified influenza virus assessed as inhibition of virus-induced cytopathic effect by cell-based assay; format: functional, organism-based
Hepatitis C virus = assay: Antiviral activity against Hepatitis C virus infected in […] cells by luciferase assay; format: functional, organism-based; conditions: Hepacivirus hominis
[2] = system: Human immunodeficiency virus 1; assay: Antiviral activity against Human immunodeficiency virus 1 3B infected in MT4 cells by fluorescence analysis; format: functional, organism-based
[3] = Cytotoxicity against human HeLa cells by luminescence assay; format: cell-based
Human orthopneumovirus = assay: Antiviral activity against Human respiratory syncytial virus infected in HeLa cells; format: functional, organism-based
[4] = Selectivity index, ratio of CC50 for HeLa cells to EC50 for Human respiratory syncytial virus; format: toxicity, cell-based; conditions: read-out: Ratio CC50/EC50
Summary of the method: (§1)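 Ratio of CC50 to EC50. CC50 is the 50% cytotoxic concentration. EC50 is the concentration giving 50% inhibition of the virus-reduced signal relative to the uninfected cell control.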

[5] = Selectivity index, ratio of CC50 for host cell to EC50 for Chikungunya virus
Summary of the method: (§2)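 SI calculated as CC50/EC50. CC50 is the 50% cytotoxic concentration in host cells. EC50 is the concentration giving 50% inhibition of the virus-reduced signal versus uninfected cell controls.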

Chikungunya virus = assay: Antiviral activity against Chikungunya virus assessed as inhibition of virus-induced cytopathic effect by cell-based assay; format: functional
Summary of the method: (§3)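 EC50 taken as the compound concentration giving 50% inhibition of the virus-reduced cell signal, relative to uninfected cell controls.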

Coxsackievirus = assay: Antiviral activity against Coxsackievirus assessed as inhibition of virus-induced cytopathic effect by cell-based assay; format: functional, organism-based; summary of the method: as §3
[6] = Selectivity index, ratio of CC50 for host cell to EC50 for Coxsackievirus; summary of the method: as §2
[7] = Cytotoxicity against human HepG2 cells by resazurin assay; format: cell-based
[8] = Selectivity index, ratio of CC50 for HepG2 cells to EC50 for Hepatitis B virus; format: toxicity, cell-based; conditions: human, read-out: Ratio CC50/EC50; summary of the method: as §1
Hepatitis B virus = assay: Antiviral activity against Hepatitis B virus infected in HepG2(2.2.15) by PCR analysis; format: functional, organism-based
[9] = Selectivity index, ratio of CC50 for Hel299 cells to EC50 for Cytomegalovirus; format: toxicity, cell-based; conditions: human, read-out: Ratio CC50/EC50; summary of the method: as §1
Cytomegalovirus = assay: Antiviral activity against Cytomegalovirus infected in human Hel299 cells; format: functional, organism-based; conditions: Human betaherpesvirus 5, HEL 299
[10] = Cytotoxicity human HEL299 cells by resazurin assay; format: cell-based, HEL 299

SMILES	Activity (dengue virus type 2)	Activity [1]	Activity (Hepatitis C virus)	Activity [2]	CC50 [3] [µM]	pEC50 (Human orthopneumovirus)	selectivity ratio [4]	Ratio CC50/EC50 [5]	pEC50 (Chikungunya virus)	pEC50 (Coxsackievirus)	Ratio CC50/EC50 [6]	CC50 [7] [µM]	selectivity ratio [8]	pEC50 (Hepatitis B virus)	selectivity ratio [9]	pEC50 (Cytomegalovirus)	CC50 [10] [µM]
O=C1[C@H](CCn2cnc3c(OCc4ccccc4)ncnc32)[C@@H](c2ccccc2)N1Cc1ccccc1	inactive	inactive	inactive	inactive	–	–	–	–	–	–	–	–	–	–	–	–	–
CC(C)N[C@H](c1ccccc1F)[C@H](CO)CCCn1cnc2c(NCc3ccccc3)ncnc21 (relative stereo)	inactive	inactive	inactive	inactive	> 100	4.63	> 4.25	–	–	–	–	–	–	–	–	–	–
O=C1[C@@H](Oc2ccccc2)[C@@H](c2ccccc2)N1CCCn1cnc2c(NCc3ccccc3)ncnc21 (relative stereo)	inactive	inactive	inactive	inactive	46.6	5.09	5.79	>5.75	4.77	5.45	>28.09	–	–	–	–	–	–
O=C1[C@@H](OCc2ccccc2)[C@@H](c2ccc(Cl)cc2Cl)N1CCCn1cnc2c(NCc3ccccc3)ncnc21 (relative stereo)	inactive	inactive	inactive	inactive	40.1	5.65	17.9	–	–	–	–	–	–	–	–	–	–
O=C1[C@@H](OCc2ccccc2)[C@@H](c2ccccc2)N1CCn1cnc2c(NCc3ccccc3)ncnc21 (relative stereo)	inactive	inactive	inactive	inactive	–	–	–	–	–	–	–	> 50	4.52	4.96	–	–	–
COc1ccccc1[C@@H]1[C@H](Oc2ccccc2)C(=O)N1CCn1cnc2c(NCc3ccccc3)ncnc21 (relative stereo)	inactive	inactive	inactive	inactive	–	–	–	4.53	4.89	–	–	–	–	–	–	–	–
O=C1[C@@H](Oc2ccccc2)[C@@H](c2ccccc2)N1CCCn1cnc2c(OCc3ccccc3)ncnc21 (relative stereo)	inactive	inactive	inactive	inactive	–	–	–	–	–	5.53	>34.05	–	–	–	4.13	4.77	70.8
OC[C@@H](Oc1ccccc1)[C@H](NCCn1cnc2c(NCc3ccccc3)ncnc21)c1ccc(Cl)cc1 (relative stereo)	inactive	inactive	inactive	inactive	8.23	5.72	4.29	6.19	4.94	–	–	31.9	9.19	5.46	–	–	–
CCCN1C(=O)[C@H](CCCn2cnc3c(NCc4ccccc4)ncnc32)[C@H]1c1ccccc1 (relative stereo)	inactive	inactive	inactive	inactive	–	–	–	–	–	5.56	17.11	–	–	–	4.29	5.15	30.7
CC(C)N1C(=O)[C@H](CCCn2cnc3c(NCc4ccccc4)ncnc32)[C@H]1c1ccccc1F (relative stereo)	inactive	inactive	inactive	inactive	75.6	5.11	9.71	–	–	–	–	–	–	–	–	–	–
CC(C)N1C(=O)[C@H](CCn2cnc3c(OCc4ccccc4)ncnc32)[C@H]1c1ccccc1 (relative stereo)	inactive	inactive	inactive	inactive	–	–	–	–	–	5.38	11.55	–	–	–	–	–	–
CC(C)N1C(=O)[C@H](CCn2cnc3c(NCc4ccccc4)ncnc32)[C@H]1c1ccccc1 (relative stereo)	inactive	inactive	inactive	inactive	–	–	–	–	–	–	–	–	–	–	–	–	–
CC(C)N[C@H](c1ccccc1)[C@H](CO)CCn1cnc2c(NCc3ccccc3)ncnc21 (relative stereo)	inactive	inactive	inactive	inactive	–	–	–	–	–	–	–	–	–	–	–	–	–
CCCN[C@H](c1ccccc1)[C@H](CO)CCCn1cnc2c(NCc3ccccc3)ncnc21 (relative stereo)	inactive	inactive	inactive	inactive	–	–	–	–	–	–	–	–	–	–	–	–	–
CO[C@@H]1C(=O)N(CCCn2cnc3c(NCc4ccccc4)ncnc32)[C@@H]1c1ccc(C(C)C)cc1 (relative stereo)	inactive	inactive	inactive	inactive	–	–	–	–	–	–	–	–	–	–	–	–	–
CO[C@H](CO)[C@H](NCCCn1cnc2c(NCc3ccccc3)ncnc21)c1ccc(C(C)C)cc1 (relative stereo)	inactive	inactive	inactive	inactive	–	–	–	–	–	–	–	–	–	–	–	–	–
O=C1[C@@H](Oc2ccccc2)[C@@H](c2ccc(Cl)cc2)N1CCn1cnc2c(NCc3ccccc3)ncnc21 (relative stereo)	inactive	inactive	inactive	inactive	–	–	–	–	–	–	–	–	–	–	–	–	–
O=C1[C@@H](Oc2ccccc2)[C@@H](c2ccccc2)N1CCn1cnc2c(NCc3ccccc3)ncnc21 (relative stereo)	inactive	inactive	inactive	inactive	–	–	–	–	–	–	–	–	–	–	–	–	–
OC[C@@H](OCc1ccccc1)[C@H](NCCCn1cnc2c(NCc3ccccc3)ncnc21)c1ccc(Cl)cc1Cl (relative stereo)	inactive	inactive	inactive	inactive	–	–	–	–	–	–	–	–	–	–	–	–	–
OC[C@@H](Oc1ccccc1)[C@H](NCCCn1cnc2c(NCc3ccccc3)ncnc21)c1ccccc1 (relative stereo)	inactive	inactive	inactive	inactive	–	–	–	–	–	–	–	–	–	–	–	–	–
